Most compounds without a hit are left out; they make up all but 2.9% or so of the library.
TRPC4 PAM = TRPC4 (mouse) allosteric potentiation | Q9QUQ5 | HEK293 TRPC4beta/mu-opioid, DAMGO EC20, Fluo-4 Ca2+ flux; hits give high values | B-score at 10 µM | 0.42% of 310,000 active | AID 2227;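 active = B-score of calcium response area above 5 SD of library B-scores, with initial fluorescence ratio within 5 SD of library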;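 also: B-score of integrated fluorescence ratio over time as area under calcium response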
TRPC4 act = activators of mouse TRPC4 channel | B-score at 10 µM | AID 2237 | Q9QUQ5 | 0.49% of 310,000 active | HEK293 TRPC4beta/mu-opioid, Fluo4 calcium fluorescence; hits give high values;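 active = B-score above 5 SD of library B-scores, and initial fluorescence ratio not above library mean plus 5 SD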;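 also: positive B-score marks a calcium rise read as TRPC4 activation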
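Assay system: HEK293 stable line with TRPC4beta plus mu-opioid receptor. Times: dye 45 min RT, read 110 s. Measured by: kinetic Fluo4 calcium fluorescence. Measure: B score of integrated ratio. Controls: assay buffer as low control, maximal DAMGO as high control.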
TRPC6 act = activators of mouse TRPC6 channel; Q61143; HEK293-TRPC6 membrane potential dye fluorescence; hits give high values; AID 2550; 0.13% of 310,000 active; B-score at 10 µM;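 active = B-score of the integrated fluorescence ratio above library mean plus 3 SD, and starting fluorescence ratio within library mean plus 5 SD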;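 also: higher score means more depolarization so channel activation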
TRPC6 inh = inhibitors of mouse TRPC6 channel | 1.1% of 310,000 active | B-score at 10 µM | AID 2553 | HEK293-TRPC6, membrane potential dye, ACh-evoked depolarization; hits give low values;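 active = B-score under library mean minus 3 SD, initial fluorescence not abnormally high, positive integrated signal ratio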;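 also: B-score derived from integrated fluorescence ratio over the kinetic read; more negative B-score means stronger inhibition of depolarization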
Kir21 inh = Kir2.1 (mouse) channel inhibition; P35561; HEK293-Kir2.1, FluxOR thallium flux fluorescence; hits give low values; B-score at 10 µM; 0.85% of 310,000 active; AID 1672;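 active = fluorescence ratio B-score at or below minus 3 SD of library scores, with starting-brightness B-score within 2 SD, cut at about -4.2 in these data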;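 also: channel flux triggered by added potassium and thallium sulfate stimulus; B-score of peak minus minimum fluorescence over baseline after thallium stimulus; more negative B-score means stronger Kir2.1 block with less thallium influx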
TRPC4 block = inhibitors of mouse TRPC4 channel; HEK293 TRPC4beta/mu-opioid, DAMGO-evoked Fluo4 calcium flux; hits give low values; B-score at 10 µM; 0.39% of 300,000 active; AID 2247;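 active = B-score over 3 SD under the library average, no early fluorescence shift, positive overall ratio signal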
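Assay system: TRPC4beta/mu-opioid receptor HEK293 cell line; compound dosing: single concentration per test compound; detection: Fluo4 Ca2+ flux fluorescence; evaluation: per-well B score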
Starred values were filed as active, the others as inactive; i = inactive; nt = not tested or not shown.

SMILES	TRPC4 PAM	TRPC4 act	TRPC6 act	TRPC6 inh	Kir21 inh	TRPC4 block
CCCCCCC(=O)Nc1c2c(nc3ccccc13)N(C)CC2	i	i	i	i	-0.08	i
CCCCn1c(SCC(=O)c2ccc3c(c2)OCCO3)nnc1-c1ccoc1C	i	i	i	i	-5*	i
O=C(COC(=O)c1ccccc1C(=O)N1CCN(c2ccccc2)CC1)Nc1ccc(F)cc1	17*	i	i	i	-2.2	i
O=[N+]([O-])c1ccc(Sc2nccn2Cc2ccccc2)cc1	i	i	i	i	-5*	i
Cc1ccccc1CN(C)CC(=O)Nc1ccccc1-c1ccccc1	i	i	i	i	-5.6*	i
Cc1ccc(Cl)cc1NC(=O)c1cnn2c1NC(c1ccco1)CC2C(F)(F)F (configuration not stated)	i	i	i	i	2.2	i
CC1(C)Cc2c(sc3nnn(CC(=O)Nc4ccccc4)c(=O)c23)CO1	i	i	i	i	0.56	i
CC12CCCCN1CCCc1c2[nH]c2ccccc12 (configuration not stated)	i	91*	i	i	-1.3	i
Clc1ccccc1CSc1nncn1NC/C=C/c1ccccc1	i	i	i	i	-6.6*	i
CC1(c2ccc(Cl)cc2)NC(=O)N(CC(=O)N2CCN(S(=O)(=O)c3ccccc3)CC2)C1=O (configuration not stated)	i	i	i	i	0.67	i
c1ccc(C[C@H]2CNCCN2CC2CCCCC2)cc1	i	i	i	i	-0.48	i
Fc1ccc(NC2=NCCCCC2)cc1	i	i	i	i	1.4	i
NS(=O)(=O)c1ccc(CCNC(=O)CNC(=O)Cc2cccc3ccccc23)cc1	i	i	i	i	-0.23	i
CC1(C)CC(=O)C(C=NCCN2CCN(C3CC(=O)N(c4cccc(Br)c4)C3=O)CC2)=C(O)C1 (configuration not stated)	29*	i	i	i	-0.21	i
O=C(COc1ccccc1)NC1CCN(Cc2ccccc2)CC1	i	i	i	i	-0.16	i
CCOc1ccc(-c2nc(CSCC(=O)NCc3ccco3)c(C)o2)cc1	i	i	12*	i	-0.81	i
COc1ccc(C(CNC(=O)C(C)c2ccc3cc(OC)ccc3c2)N(C)C)cc1 (configuration not stated)	i	204*	i	i	-4.9*	i
C/C(CC(=O)Nc1ccccn1)=N\NC(=O)c1cnccn1	i	i	i	i	0.28	i
COc1ccc(-c2csc(N(CCCN(C)C)C(=O)c3ccc(F)cc3)n2)cc1	i	i	i	i	-1.4	i
O=[N+]([O-])c1ccccc1S(=O)(=O)N1CCCCC1	i	i	i	i	0.1	i
CCNc1nc2nc3ccc(C)cn3c(=O)c2cc1C(=O)NCC1CCCO1 (configuration not stated)	i	i	i	i	1.9	i
COc1ccc(OC)c(NC(=O)CSC2=NN3CCCC(=O)N=C3S2)c1	i	i	i	i	-2.2	i
COc1ccccc1CNC(=O)CSC1=NCCS1	i	i	i	i	-1.2	i
CCC(=O)NC(=S)Nc1ccc(NC(=O)c2ccc([N+](=O)[O-])cc2Cl)cc1	i	i	i	i	2	i
COc1ccccc1-c1c(C)oc2cc(OC(=O)c3ccco3)ccc2c1=O	i	i	i	i	-9.2*	i
SMILES	TRPC4 PAM	TRPC4 act	TRPC6 act	TRPC6 inh	Kir21 inh	TRPC4 block
CC1Cc2ccccc2N1C(=O)COC(=O)CSc1ccc(F)cc1 (configuration not stated)	i	i	i	i	3.1	i
CCN(Cc1ccccc1)Cc1nnnn1Cc1ccccc1	i	i	i	i	-6.9*	i
c1ccc(-c2ccc(OCCCNC3CCCC3)cc2)cc1	i	i	i	i	-5.8*	i
CCCOc1ccc(C(=O)NNC(=S)NC(=O)c2cccs2)cc1	i	175*	i	i	-0.39	i
CC1(C)CC(=O)C(C=NCCc2ccccn2)=C(O)C1	i	50*	i	i	-0.85	i
CN(C)C(CNC(=O)c1ccc(C2SCCS2)cc1)c1ccccc1 (configuration not stated)	i	i	i	i	4.9e-16	-5*
Fc1ccc(-n2cc(CNCCc3ccccn3)c(-c3ccccc3Cl)n2)cc1	i	253*	i	i	-2.6	i
NCC(O)COCCC12CC3CC(CC(C3)C1)C2 (configuration not stated)	i	i	i	i	-2.6	i
COc1ccc(-c2nnc(SCc3ccccc3F)o2)cc1OC	i	i	i	i	0.67	i
CC(C)CN(C(=O)C1CC1)c1c(N)n(Cc2ccccc2)c(=O)[nH]c1=O	31*	i	i	i	-0.11	i
COC(=O)[C@@]1(Cc2ccc(F)cc2)[C@H]2c3cc(C(=O)N(C)C)n(CCc4ccc(OC)c(Br)c4)c3C[C@H]2CN1C(=O)c1ccccc1	i	i	i	i	-1.4	i
CCN1CCN(Cc2cc(=O)oc3ccc(C)cc23)CC1	i	i	i	i	-0.61	i
Cc1cccc(NS(=O)(=O)c2cc(C(=O)N3CCN(C)CC3)ccc2C)c1	i	i	i	i	-1.2	i
COC(=O)c1c(C)[nH]c(C(=O)/C=C/c2ccccc2Cl)c1C	i	i	i	i	-0.83	i
CCOC(=O)c1c(-c2ccc(OC)cc2)oc2ccc(O)cc12	17*	i	i	i	0.35	i
O=c1c2c3nc4ccccc4nc3n(/N=C/c3ccccn3)c2ncn1-c1ccccc1	i	i	i	i	0.62	i
COCC(C)NC(C(=O)Nc1ccc(C)c(Cl)c1)c1ccccc1 (configuration not stated)	i	59*	i	i	0.01	i
COc1ccc(C(CCNCc2ccc(F)cc2)c2ccc(F)cc2)cc1 (configuration not stated)	i	i	i	i	-5*	i
Cc1ccc(NS(=O)(=O)c2cc(C(=O)N3CCc4ccccc4C3)ccc2Cl)cc1	28*	i	i	i	0.51	i
COc1cccc(NC(=S)N2CCC(Cc3ccccc3)CC2)c1	i	i	i	i	-0.9	i
CCCCn1c(N)c(-c2nc3ccccc3o2)c2c([N+](=O)[O-])nn(CC)c(=O)c21	i	i	i	i	0.83	i
Cc1c(NCc2cccnc2)cccc1C(=O)O	i	i	i	i	0.01	i

Screening results as filed in PubChem.
